{"source": "paper PMC3513709", "about": "(The Biochemical journal, 2012)", "key": {"[1]": {"target": "hCHT (human chitotriosidase) (Homo sapiens, UniProt Q13231)", "sequence (Q13231 22-466)": "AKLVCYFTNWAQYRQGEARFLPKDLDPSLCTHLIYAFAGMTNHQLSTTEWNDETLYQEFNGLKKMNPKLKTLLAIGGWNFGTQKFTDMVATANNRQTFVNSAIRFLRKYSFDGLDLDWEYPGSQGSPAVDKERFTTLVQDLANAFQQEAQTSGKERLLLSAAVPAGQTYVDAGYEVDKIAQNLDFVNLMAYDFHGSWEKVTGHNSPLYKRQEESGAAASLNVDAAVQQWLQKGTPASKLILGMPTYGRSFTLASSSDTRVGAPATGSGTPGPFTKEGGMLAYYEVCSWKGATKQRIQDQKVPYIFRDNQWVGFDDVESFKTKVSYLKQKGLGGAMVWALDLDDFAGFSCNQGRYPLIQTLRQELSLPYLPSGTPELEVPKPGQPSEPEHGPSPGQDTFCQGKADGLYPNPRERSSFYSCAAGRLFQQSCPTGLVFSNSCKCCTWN", "test": "Chitinase activity assay, steady-state kinetics", "assay_type": "biochemical", "procedure,_shortened": "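Human chitotriosidase at 2 nM final with fluorigenic 4MU-(GlcNAc)3 in 0.2 M Na2HPO4/0.1 M citric acid pH 5.5, incubated 60 min at 37°C. Quenched with 3 M glycine/NaOH pH 10; 4MU product read at ex 360/em 460 nm. Reactions run in triplicate, with no-enzyme readings subtracted. Km and kcat from steady-state fit, means ± S.E.M. of three independent experiments.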"}, "[2]": {"target": "T1, YKL-39 S143D/I145E active mutant (Homo sapiens, UniProt Q15782, I145E/S143D)", "T1 sequence (Q15782 27-390 S143D/I145E)": "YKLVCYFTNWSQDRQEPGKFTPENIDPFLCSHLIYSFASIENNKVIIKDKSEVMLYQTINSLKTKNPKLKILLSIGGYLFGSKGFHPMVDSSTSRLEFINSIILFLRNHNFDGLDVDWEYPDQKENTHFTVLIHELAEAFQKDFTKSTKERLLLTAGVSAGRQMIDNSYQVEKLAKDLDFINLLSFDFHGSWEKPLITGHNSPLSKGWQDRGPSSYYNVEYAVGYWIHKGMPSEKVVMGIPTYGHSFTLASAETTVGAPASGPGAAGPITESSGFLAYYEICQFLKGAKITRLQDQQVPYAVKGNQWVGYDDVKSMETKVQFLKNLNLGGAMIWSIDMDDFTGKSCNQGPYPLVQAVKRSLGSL", "test": "Chitinase activity assay, steady-state kinetics and inhibition", "assay_type": "biochemical", "procedure,_shortened": "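S143D/I145E mutant was secreted from methanol-induced Pichia pastoris GS115 and purified by CM-Sepharose and size exclusion. 20 nM enzyme with 4MU-(GlcNAc)3 in 0.2 M Na2HPO4/0.1 M citric acid pH 5.5, 60 min at 37°C. Quenched with 3 M glycine/NaOH pH 10; read at ex 360/em 460 nm. Triplicates, no-enzyme blank subtracted. Kinetic parameters from curve fit over three independent experiments; Ki by non-linear regression.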"}, "YKL-39": {"target": "T2, YKL-39 (Homo sapiens, UniProt Q15782)", "T2 sequence (Q15782 27-390)": "T1 sequence (Q15782 27-390 S143D/I145E) with D117S, E119I", "test": "Glycan array screen", "assay_type": "binding", "conditions": "AlexaFluor 488-labelled YKL-39, array of 264 glycans", "procedure,_shortened": "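Amino-linked natural and synthetic glycans were printed on modified glass slides, six replicates each. Dye-labelled protein was applied for 1 h at room temperature. Slides were spun dry and scanned at ex 495/em 520 nm. Means ± S.D. of four observations.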"}, "hAMCase": {"system": "hAMCase", "conditions": "cited from earlier work"}}, "note": "Numbering of substitutions follows the chain as printed."}
{"molecule": "CC(=O)N[C@H]1[C@H](Oc2ccc3c(C)cc(=O)oc3c2)O[C@H](CO)[C@@H](O[C@@H]2O[C@H](CO)[C@@H](O[C@@H]3O[C@H](CO)[C@@H](O)[C@H](O)[C@H]3NC(C)=O)[C@H](O)[C@H]2NC(C)=O)[C@@H]1O", "note": "[4MU-(GlcNAc)3, 4-methylumbelliferyl-β-D-N,N′,N′’-triacetylchitotriose]", "values": [{"measurement": "kcat", "setting": "[1]; fluorigenic pseudosubstrate, pH 5.5, 37°C", "result": "15.7 ± 0.3", "unit": "s⁻¹"}, {"measurement": "Km", "setting": "[1]; read-out: Michaelis constant (Km), fluorigenic pseudosubstrate, pH 5.5, 37°C", "result": "53 ± 3", "unit": "µM"}, {"measurement": "kcat", "setting": "[2]; YKL-39 S143D/I145E, fluorigenic pseudosubstrate, pH 5.5, 37°C", "result": "0.02 ± 0.0002", "unit": "s⁻¹"}, {"measurement": "Km", "setting": "[2]; read-out: Michaelis constant (Km), YKL-39 S143D/I145E, fluorigenic pseudosubstrate, pH 5.5, 37°C", "result": "9 ± 1", "unit": "µM"}]}
{"molecule": "CC(=O)N[C@H]1[C@H](O[C@H]2[C@H](O)[C@@H](NC(C)=O)[C@H](O[C@H]3[C@H](O)[C@@H](NC(C)=O)C(O)O[C@@H]3CO)O[C@@H]2CO)O[C@H](CO)[C@@H](O[C@@H]2O[C@H](CO)[C@@H](O[C@@H]3O[C@H](CO)[C@@H](O[C@@H]4O[C@H](CO)[C@@H](O)[C@H](O)[C@H]4NC(C)=O)[C@H](O)[C@H]3NC(C)=O)[C@H](O)[C@H]2NC(C)=O)[C@@H]1O", "note": "(stereo partly drawn) [(GlcNAc)6, chitohexaose]", "values": [{"measurement": "binding to YKL-39 in glycan array (relative fluorescence)", "setting": "YKL-39", "result": "strongest binders"}]}
{"molecule": "Cn1cnc2c1c(=O)n(CCCn1c(=O)c3[nH]cnc3n(C)c1=O)c(=O)n2C", "note": "[bisdionin F]", "values": [{"measurement": "activity against hAMCase", "setting": "hAMCase", "result": "submicromolar"}, {"measurement": "selectivity for hAMCase over hCHT", "setting": "hAMCase", "result": "selectivity over hCHT"}]}
{"molecule": "CCc1nc2c([nH]1)c(=O)n(CCCn1c(=O)c3c(ncn3C)n(C)c1=O)c(=O)n2C", "note": "[bisdionin G, 1-{3-[3,7-dimethyl-2,6-dioxo-2,3-dihydro-6H-purin-1(7H)-yl]propyl}-8-ethyl-3-methyl-1H-purine-2,6(3H, 7H)-dione]", "values": [{"measurement": "Ki", "setting": "[2]", "result": "120 ± 2", "unit": "µM"}]}
{"molecule": "(GlcNAc)5", "values": [{"measurement": "binding to YKL-39 in glycan array (relative fluorescence)", "setting": "YKL-39", "result": "strongest binders"}]}
